How the values were obtained:
Rattus norvegicus [1] = species: Rattus norvegicus; experiment: (§1) Reduction rate of LDH release from neuronal cells injured by iron […]; format: functional
In short: (§2)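 Cortical neurons from E17-18 rat embryos, cultured 7-9 days at 37 °C, 5% CO2. Serum lowered to 0.2% in MEM. Pretreated 30 min with compound in DMSO (final ≤0.2%), then FeSO4 at 50 µM final for 24 h. LDH released into medium measured; reduction of LDH release taken relative to control. Four determinations averaged.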

Rattus norvegicus [2] = experiment: Ratio of myocardial infarct zone to area at risk […] in ischemic myocardium damage rat model (Cardioprotective effect) at 0.3 mg/Kg; format: functional
In short: (§3)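 Male Sprague-Dawley rats (350-450 g), pentobarbital 75 mg/kg i.p., ventilated 60/min at 10 mL/kg, 37 °C. Vehicle or compound given via femoral vein over 30 min, with or without glibenclamide or 5-HD. Left coronary occlusion 45 min, reperfusion 90 min. Risk zone marked by Evans blue after reocclusion. LV slices stained with TTC at 37 °C, pH 7.4, 15 min. Infarct area summed, divided by AAR weight; n = 3 or more.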

Rattus norvegicus [3] = species: Rattus norvegicus; experiment: as §1; format: functional, cell-based
Rattus norvegicus [4] = experiment: Ratio of myocardial infarct zone to area at risk (IZ/AAR) in ischemic myocardium damage rat model (Cardioprotective effect) at 0.3 mg/Kg; format: functional; in short: as §3
Rattus norvegicus [5] = species: Rattus norvegicus; experiment: Inhibition of methoxamine-contracted rat aorta (Vasorelaxant potency); format: functional
In short: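 Rat aortic rings (Sprague-Dawley, 350-450 g; 3 mm rings, adipose removed) held in oxygenated modified Krebs-Henseleit PSS at 37 °C under 2 g resting tension, stabilised 1 h. Once methoxamine contraction reached a maintained maximum, compound added cumulatively at 1, 3, 10, 30 µM. Relaxation taken as change in maximal methoxamine constriction and plotted as concentration-relaxation curve.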

Rattus norvegicus [6] = species: Rattus norvegicus; experiment: Reduction rate of LDH release from rat neuronal cells injured by iron […]; format: functional; in short: as §2
Rattus norvegicus [7] = experiment: Ratio of myocardial infarct zone to area at risk […] in ischemic myocardium damage rat model (Cardioprotective effect) in the presence of 5-HD (10 mg/kg); format: functional; in short: as §3
Rattus norvegicus [8] = experiment: Ratio of myocardial infarct zone to area at risk(IZ/AAR)in ischemic myocardium damage rat model (Cardioprotective effect) at 0.3 mg/kg; Not determined; format: functional; in short: as §3
Rattus norvegicus [9] = experiment: Ratio of myocardial infarct zone to area at risk(IZ/AAR)in ischemic myocardium damage rat model (Cardioprotective effect) at 0.1 mg/kg; format: functional; in short: as §3
Rattus norvegicus [10] = experiment: Ratio of myocardial infarct zone to area at risk […] in ischemic myocardium damage rat model (Cardioprotective effect) in the presence of Gliben 1 mg/kg; format: functional; in short: as §3
Rattus norvegicus [11] = experiment: Ratio of myocardial infarct zone to area at risk […] in ischemic myocardium damage rat model (Cardioprotective effect) at 1 mg/Kg; format: functional; in short: as §3
Rattus norvegicus [12] = experiment: Ratio of myocardial infarct zone to area at risk (IZ/AAR) in ischemic myocardium damage rat model (Cardioprotective effect) in the presence of 5-HD (10 mg/kg); format: functional; in short: as §3
Rattus norvegicus [13] = experiment: Ratio of myocardial infarct zone to area at risk(IZ/AAR)in ischemic myocardium damage rat model (Cardioprotective effect) at 1 mg/kg; Not determined; format: functional; in short: as §3
Rattus norvegicus [14] = experiment: Ratio of myocardial infarct zone to area at risk (IZ/AAR) in ischemic myocardium damage rat model (Cardioprotective effect) in the presence of Gliben 1 mg/kg; format: functional; in short: as §3
Rattus norvegicus [15] = experiment: Ratio of myocardial infarct zone to area at risk […] in ischemic myocardium damage rat model (Cardioprotective effect) at 0.1 mg/Kg; format: functional; in short: as §3

SMILES	inhibition at 30 µM (Rattus norvegicus [1]) [%]	Effect (Rattus norvegicus [2]) [%]	Effect (Rattus norvegicus [4]) [%]	also measured
COC(OC)[C@]1(C)Oc2ccc([N+](=O)[O-])cc2[C@@H](N/C(=N/C#N)NCc2ccccc2)[C@@H]1O	37	–	–	–
COC(OC)[C@@]1(C)Oc2ccc(N)cc2[C@H](/N=C(\NC#N)NCc2ccccc2)[C@H]1O	–	33	51	IC50 (Rattus norvegicus [3]): 9.2 µM
COC(OC)[C@]1(C)Oc2ccc(NC(C)=O)cc2[C@H](/N=C(\NC#N)NCc2ccccc2)[C@@H]1O	25	41	45	–
COC(OC)[C@]1(C)Oc2ccc([N+](=O)[O-])cc2[C@@H](/N=C(\NC#N)Nc2ccc(Cl)cc2)[C@@H]1O	61	37	52	IC50 (Rattus norvegicus [5]; Rattus norvegicus, Aorta): 17.5 µM
CC1(C)COC([C@]2(C)Oc3ccc(N)cc3[C@H](/N=C(\NC#N)NCc3ccccc3)[C@@H]2O)OC1	60	42	56	–
COC(OC)[C@]1(C)Oc2ccc([N+](=O)[O-])cc2[C@@H](/N=C(\NC#N)Nc2cccc(Cl)c2)[C@@H]1O	70	47	40	IC50 (Rattus norvegicus [5]; Rattus norvegicus, Aorta): 30.5 µM
COc1ccc(N/C(=N/[C@H]2c3cc([N+](=O)[O-])ccc3O[C@@](C)(C(OC)OC)[C@H]2O)NC#N)cc1	45	38	43	–
COC(OC)[C@]1(C)Oc2ccc(N)cc2[C@@H](/N=C(\NC#N)NCc2ccccc2)[C@@H]1O	–	39	46	IC50 (Rattus norvegicus [3]): 8 µM
COC(OC)[C@]1(C)Oc2ccc(N)cc2[C@H](/N=C(\NC#N)NCc2ccccc2)[C@H]1O	–	38	51	IC50 (Rattus norvegicus [3]): 4.1 µM
CC1(C)Oc2ccc(C#N)cc2[C@@H](/N=C(\NC#N)Nc2ccc(Cl)cc2)[C@@H]1O	–	39	39	IC50 (Rattus norvegicus [5]; Rattus norvegicus, Aorta): 3.2 µM; inhibition at 30 µM (Rattus norvegicus [6]): 20%
COC(OC)C1(C)Oc2ccc([N+](=O)[O-])cc2C(/N=C(\NC#N)Nc2ccc(Cl)cc2)[C@@H]1O (single isomer, unassigned)	58	46	46	–
COC(OC)C1(C)Oc2ccc([N+](=O)[O-])cc2C(/N=C(\NC#N)NCc2ccccc2)[C@@H]1O (single isomer, unassigned)	7	37	49	–
CC1(C2OCCO2)Oc2ccc(N)cc2C(/N=C(\NC#N)NCc2ccccc2)[C@@H]1O (single isomer, unassigned)	3.6	32	52	–
COC(OC)C1(C)Oc2ccc(NS(C)(=O)=O)cc2C(/N=C(\NC#N)NCc2ccccc2)[C@@H]1O (single isomer, unassigned)	10	35	43	–
COc1ccc(CN/C(=N/C2c3cc(N)ccc3OC(C)(C(OC)OC)[C@H]2O)NC#N)cc1 (single isomer, unassigned)	–	37	42	IC50 (Rattus norvegicus [3]): 4.1 µM
COC(OC)C1(C)Oc2ccc(N)cc2C(/N=C(\NC#N)NCc2ccccc2)[C@@H]1O (single isomer, unassigned)	–	35	37	Effect (Rattus norvegicus [7]): 35%; Effect (Rattus norvegicus [8]): 37%; Effect (Rattus norvegicus [9]): 42%; Effect (Rattus norvegicus [10]): 33%; Effect (Rattus norvegicus [11]): 35%; Effect (Rattus norvegicus [12]): 46%; Effect (Rattus norvegicus [13]): 34%; Effect (Rattus norvegicus [14]): 51%; Effect (Rattus norvegicus [15]): 34%; IC50 (Rattus norvegicus [3]): 2.2 µM
COC(OC)C1(C)Oc2ccc([N+](=O)[O-])cc2C(N/C(=N/C#N)NCc2ccccc2)[C@H]1O (single isomer, unassigned)	–	–	–	IC50 (Rattus norvegicus [5]; Rattus norvegicus, Aorta): 7.3 µM
COC(OC)[C@@]1(C)Oc2ccc([N+](=O)[O-])cc2C(N/C(=N/C#N)NCc2ccccc2)[C@H]1O (single isomer, unassigned)	–	38	49	IC50 (Rattus norvegicus [5]): 9.8 µM
